Legend:
[1] = Displacement of [3H]SCH23390 from dopamine D1-like receptor in Wistar rat striatal membrane after 1 hr by scintillation counting; type: cell membranes, Striatum
Method in brief: (§1)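 Striatal membranes from female Wistar rats, 100 µg/mL, in Tris-ions buffer pH 7.4 (120 mM NaCl, 2 mM CaCl2, 5 mM KCl, 1 mM MgCl2, 0.1% ascorbic acid). Incubated 1 h at 23 °C with 0.25 nM [3H]-SCH23390 and competitor 10^-10 to 10^-4 M. Non-specific binding with 30 µM SK&F38393. Filtration, then scintillation counting. Ki from KD 0.36 nM. Mean ± SEM of 3–6 experiments.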

Rattus norvegicus = species on record: Rattus norvegicus; assay: Selectivity ratio of Ki of Wistar rat dopamine D1-like receptor to Ki for Wistar rat dopamine D2-like receptor
[2] = Displacement of [3H]raclopride from dopamine D2-like receptor in Wistar rat striatal membrane after 1 hr by scintillation counting; type: cell membranes, Striatum
Method in brief: as §1, with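 “200” for “100”, “0.5” for “0.25”, “[3H]-raclopride” for “[3H]-SCH23390”, “50” for “30”, “apomorphine.” for “SK&F38393.”, “1.25” for “0.36”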

SMILES	Ki [1]	pKi [1]	Ratio Ki (Rattus norvegicus)	Ki [2]	pKi [2]
COc1cc2c(cc1Cl)CCN(C)C2Cc1ccc(Cl)cc1Cl (stereo not given)	15100 nM	4.84	2.5	6130 nM	5.23
COc1cc2c(cc1Cl)CCNC2Cc1ccccc1Br (stereo not given)	1530 nM	5.83	6.2	245 nM	6.63
CN1CCc2cc(Cl)c(O)cc2C1Cc1ccccc1Br (stereo not given)	65 nM	7.21	3.6	18 nM	7.76
CN1CCc2cc(Cl)c(O)cc2C1Cc1ccc(Cl)cc1Cl (stereo not given)	241 nM	6.71	0.9	269 nM	6.64
COc1cc2c(cc1Cl)CCN(C)C2Cc1ccccc1Br (stereo not given)	1320 nM	5.89	1	1340 nM	5.9
COc1cc2c(cc1Cl)CCNC2Cc1ccc(Cl)cc1Cl (stereo not given)	11300 nM	5.01	3.4	3300 nM	5.51
Oc1cc2c(cc1Cl)CCNC2Cc1ccc(Cl)cc1Cl (stereo not given)	183 nM	6.74	1.7	107 nM	7
Oc1cc2c(cc1Cl)CCNC2Cc1ccccc1Br (stereo not given)	110 nM	7.06	2.4	46 nM	7.39
